The structures appear in SMILES notation. Activity calls are given as the source filed them. No cut-off for these calls is given here.

Common to all, as to format: functional
Assay [1] in a line: Antioxidant activity assessed as inhibition of ROS-induced linoleic acid peroxidation at 1 mM after 15 mins at 100 degC by modified TBARS assay relative to control. A digest of the protocol:
(§1)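 Linoleic acid (1.5% in ethanol) diluted with twofold 200 mM PBS, pH 7.4, then incubated with 2.5 mM FeSO4 (0.2 mL) and test sample at 37 °C for 30 min. The reaction was stopped with 10% TCA and 0.67% TBA, then boiled 15 min. The MDA–TBA adduct in the supernatant was read at 532 nm. % inhibition = [(A−A1)/A]×100 versus control absorbance.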

The nature of assay [2]: Antioxidant activity assessed as inhibition of ROS-induced linoleic acid peroxidation at 2 mM after 15 mins at 100 degC by modified TBARS assay relative to control. A digest of the protocol:
as §1

The nature of assay [3]: Neuroprotective effect against H202-induced Sprague-Dawley rat cortical neuron injury assessed as cell viability at 1 to 1000 uM treated 30 mins before H202 challenge measured after 24 hrs by MTT assay. The note with it: Cortical neurone. The procedure, abridged:
(§2)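 Cortices from 1–3-day-old Sprague–Dawley rats were digested with 0.25% […] at 37 °C, and cells were plated at 9×10^4/well in DMEM/10% FBS for 24 h plus 12 h. Drugs were added 30 min before 0.5 mM H2O2, then incubated 24 h at 37 °C, 5% CO2. Viability was measured by MTT 4 h, DMSO solubilization, A570, as % of untreated/saline control. Means ± SEM of three independent experiments.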
In general terms: Formazan colour is commonly taken as a measure of viable cells.

Assay [4] is described as follows: Neuroprotective effect against H202-induced Sprague-Dawley rat cortical neuron injury assessed as cell viability at 1 mM treated 30 mins before H202 challenge measured after 24 hrs by MTT assay relative to control. The note with it: Cortical neurone. A digest of the protocol: as §2
In assay [5] the test system is Platelet. The experiment in a line: Inhibition of ADP-induced New Zealand rabbit platelet aggregation at 2 mM treated for 1 min prior to ADP challenge by turbidimetric method relative to control. The note with it: Oryctolagus cuniculus. The procedure, abridged: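 New Zealand rabbit blood was anticoagulated with 3.8% citrate (9:1), and PRP was taken by centrifugation. PRP was pre-warmed at 37 °C for 1 min, then drug was added to 2 mM final. After 1 min of stirring, ADP (10 µM) was added and the reaction ran 4 min. Maximum change in light transmission was recorded turbidimetrically and expressed as % of drug-free control.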

Assay [6] has as its system Rattus norvegicus. The experiment in a line: Antithrombotic activity in Sprague-Dawley rat venous thrombus model assessed as inhibition of thrombus formation at 3.25 mg/kg, iv administered 2 hrs after ligation measured after 24 hrs relative to control.
Assay [7] has as its system Rattus norvegicus. The experiment in a line: Neuroprotective effect against middle cerebral artery occlusion-induced focal cerebral ischemia in Sprague-Dawley rat assessed as reduction in infarct area at 80 mg/kg, ip administered 1 hr after MCA occlusion measured after 24 hrs of reperfusion by TTC staining relative to control. Also on record: scale not given: the % may be the effect or the level left. Conditions: route intraperitoneal. A digest of the protocol:
(§3)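 Female Sprague-Dawley rats (210–240 g) under chloral hydrate (400 mg/kg ip) underwent 2 h transient proximal MCA occlusion by intraluminal suture, then reperfusion. Drug or saline was given ip 1 h after occlusion. After 24 h of reperfusion, 2-mm brain slices were stained with 0.5% TTC for 30 min at 37 °C. Infarct area was expressed as % of total section area. Single-tail Student's t-test versus control.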

A short description of assay [8]: Neuroprotective effect against H202-induced Sprague-Dawley rat cortical neuron injury assessed as cell viability at 100 uM treated 30 mins before H202 challenge measured after 24 hrs by MTT assay. Conditions: Cortical neurone. The procedure, abridged: as §2
The subject of assay [9] is Rattus norvegicus. The experiment in a line: Neuroprotective effect against middle cerebral artery occlusion-induced focal cerebral ischemia in Sprague-Dawley rat assessed as reduction in infarct area at 62 mg/kg, ip administered 1 hr after MCA occlusion measured after 24 hrs of reperfusion by TTC staining relative to control. Also on record: scale not given: the % may be the effect or the level left. The note with it: route intraperitoneal. The procedure, abridged: as §3

Assay [10] is described as follows: Neuroprotective effect against H202-induced Sprague-Dawley rat cortical neuron injury assessed as cell viability up to 1 mM treated 30 mins before H202 challenge measured after 24 hrs by MTT assay. Conditions: Cortical neurone. The procedure, abridged: as §2
The test system of assay [11] is Rattus norvegicus. In words: Antithrombotic activity in Sprague-Dawley rat venous thrombus model assessed as inhibition of thrombus formation at 2 mg/kg, iv administered 2 hrs after ligation measured after 24 hrs relative to control.
Assay [12] relates to Rattus norvegicus. In words: Antithrombotic activity in rat venous thrombosis model assessed as inhibition of thrombus formation at 1.2 mg/kg.
The subject of assay [13] is Rattus norvegicus. The experiment in a line: Neuroprotective effect against middle cerebral artery occlusion-induced focal cerebral ischemia in Sprague-Dawley rat assessed as reduction in infarct area at 50 mg/kg, ip administered 1 hr after MCA occlusion measured after 24 hrs of reperfusion by TTC staining relative to control. Further details: scale not given: the % may be the effect or the level left. Conditions: route intraperitoneal. A digest of the protocol: as §3

Assay [14] has as its system Rattus norvegicus. The experiment in a line: Neuroprotective effect against middle cerebral artery occlusion-induced focal cerebral ischemia in Sprague-Dawley rat assessed as reduction in infarct area at 65 mg/kg, ip administered 1 hr after MCA occlusion measured after 24 hrs of reperfusion by TTC staining relative to control. Also on record: scale not given: the % may be the effect or the level left. The note with it: route intraperitoneal. A digest of the protocol: as §3

For `Cc1nc(C)c(/C=[N+](\[O-])C(C)(C)C)nc1C`, the inhibition (in general, how much of the control response was suppressed) in assay [1] stood at 13.7%; in [2] it was 40%. Besides, the result in [3] was Active. Further, the Activity in [4] was 96%; in assay [7], 56.3%. Further, 2000 µM produced 30% inhibition in assay [5]. Besides, the inhibition in vivo (usually the share of the control response that was lost under treatment) at 3.25 mg/kg in assay [6] amounted to 57.6%.

With `CC(=O)Oc1ccccc1C(=O)O` [ASPIRIN], in [5], the inhibition at 2000 µM was determined as 24.8%.

Consider `O=C1O[C@H]([C@@H](O)CO)C(O)=C1O`, for which the inhibition in assay [1] was found to be 43.3%; in assay [2], 53.2%.

As to `CC1=NN(c2ccccc2)C(=O)C1` [EDARAVONE], the inhibition in assay [1] turned out to be 37.9%; in assay [2], 43.7%. For the same compound, the Activity was determined as 82% in [4] and 52.5% in assay [9]. Besides, the result in [8] was Active. The compound also yielded an inhibition at 2000 µM in assay [5] of 32.4%.

Consider `Cc1nc(C)c(C)nc1C` [LIGUSTRAZINE], for which the inhibition is 6.6% in assay [1] and 9% in assay [2]. For the same compound, in assay [10], the result was inactive. In [5], this compound showed an inhibition at 2000 µM of 36.2%. In addition, the inhibition in vivo at 2 mg/kg in assay [11] was found to be 71.2%. Also, the inhibition in vivo at 1.2 mg/kg in assay [12] was found to be 50%. For the same compound, the Activity in assay [13] amounted to 46.3%.

As to `CC(C)(C)/[N+]([O-])=C/c1ccccc1`, the inhibition in assay [1] turned out to be 15.8%; in assay [2], 25.1%. Further, the outcome in assay [10] was inactive. Further, the inhibition at 2000 µM in assay [5] came out at 33.9%. Also, in [14], the Activity is reported as 31.1%.

These data come from ChEMBL document CHEMBL1141722, “Antioxidative and thrombolytic TMP nitrone for treatment of ischemic stroke” (2008).
